# According to the RNAGym collection of RNA variant scans (doi:10.1126/science.aae0568):
# This sample holds only a part of the variants without activity.
# B1: tRNA (parent)
# chain: GUUCCGUUGGCGUAAUGGUAACGCGUCUCCCUCCUAAGGAGAAGACUGCGGGUUCGAGUCCCGUACGGAACG
# Variants of: B1
# Experiment: yeast fitness relative to wild type (ratio to wild type); higher = fitter; tRNA-Arg(CCU), competitive growth, 37 C, YPD
# Outline: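 Variants of the tRNA-Arg(CCU) gene, chemically synthesised with a 3% per-site mutation rate at 69 sites, were placed at the native genomic locus in Saccharomyces cerevisiae. The pooled strains were competed in YPD at 37°C for 24 hours in six parallel replicates. Gene amplicons from the start population and from each end population were read by 100-nucleotide paired-end sequencing. Darwinian fitness relative to wild type came from changes in genotype frequencies; genotypes needed ≥ 100 starting reads, and estimates < 0.5 were set to 0.5.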
row,Variant,yeast fitness
1,GUUCCGUUGGAGUAAUGGUAUCGCGUCUCCCUCCUAAGGAGAAGACUGCGGGUGCGAGUCCCGUACGGAACG,≤ 0.5
2,GUUCCGUUGGAGUAAUGGUAACGCGUCUCCCUCCUCAGGAGAGGACUGCCGGUUCGAGUCCCGUACGGAACG,≤ 0.5
3,GUUCCGUUGGAGUAAUGGUAACGCGUCUCCCUCCUCAGGAGAAGACUGCGGGUUCCAGUCCCGUACGGAACG,0.614
4,GUUCCGUUGGAGUAAUGGUAACGCGUCUCCCUCCUGAGGAGAAGACUGCGGGUUCGAGUCCCGUACGGAACG,0.646
5,GUUCCGUUGGAGUAAUGGUAACGCGUCUCCCUCCUGAGGAGACGACUGCGGGUUCGAGUCCCGUACGGAACG,0.58
6,GUUCCGUUGGAGUAAUGGUAACGCGUCUCCCUCCUGAGGAGAAGACUGCGGGUUCGAGUCCUGUACGGAACG,0.539
7,GUUCCGUUGGAGUAAUGGUAACGCGUCUCCCUCCUUAGGAGAAGACUGCGGGUUCGAGUCCCGUACGGAACG,0.559
8,GUUCCGUUGGAGUAAUGGUAACGCGUCUCCCUCCUUAGGCGAAGACUGCGGGUUCGAGUCCCGUACGGAACG,≤ 0.5
9,GUUCCGUUGGAGUAAUGGUAACGCGUCUCCCUCCUUAGGAGAAGACUGCGGGUUCGAGUCUCGUUCGGAACG,≤ 0.5
10,GUUCCGUUGGAGUAAUGGUAACGCGUCUCCCUCCUACGGAGAAGACUGGGGGUUCGAGUCCCGUACGGAACG,≤ 0.5
11,GUUCCGUUGGAGUAAUGGUAACGCGUCUCCCUCCUACGGAGAAGACUGGGGGUUCGAGUCCCGUAAGGAACG,≤ 0.5
12,GUUCCGUUGGAGUAAUGGUAACGCGUCUCCCUCCUAGGGAGAAGACUGCGGGUUCGAGUCCCGUACGGAACG,0.566
13,GUUCCGUUGGAGUAAUGGUAACGCGUCUCCCUCCUAGGGGGAGGACUGCGGCUUCGAGGCCCGUACGGAACG,≤ 0.5
14,GUUCCGUUGGAGUAAUGGUAACGCGUCUCCCUCCUAGGGAGAAGACUGAGGGUUCGAGUCCCGUACGGAACG,0.653
15,GUUCCGUUGGAGUAAUGGUAACGCGUCUCCCUCCUAUGGAGAAGACUGCGGGUUCGAGUCCCGUACGGAACG,0.587
16,GUUCCGUUGGAGUAAUGGUAACGCGUCUCCCUCCUAUGGAGAAGACUGGGGGUUCGAGUGCGGUACGGAACG,≤ 0.5
17,GUUCCGUUGGAGUAAUGGUAACGCGUCUCCCUCCUAUGGAGAAGACUACGGGUUCGAGUCCCGUACGGAACG,≤ 0.5
18,GUUCCGUUGGAGUAAUGGUAACGCGUCUCCCUCCUAUGGAGAAGACUGCGGGUUCGAGUCCCGUACAGAACG,≤ 0.5
19,GUUCCGUUGGAGUAAUGGUAACGCGUCUCCCUCCUAUGGAGAAGACUGCGGGUCCGAGUCCCGUACGGAACG,0.678

row,Variant,yeast fitness
1,GUUCCGUUGGAGUAAUGGUAACGCGUCUCCCUCCUAAGGGGAAGACUGCGGGUUCGAGUCCCGUACGGAACG,0.602
2,GUUCCGUUGGAGUAAUGGUAACGCGUCUCCCUCCUAAGGGGAAGACUGCGGGCUCGAGUCCCGUACGGAACG,0.619
3,GUUCCGUUGGAGUAAUGGUAACGCGUCUCCCUCCUAAGGAGCAGACUGCGGGUUCGAGUCCCGUUUGGAACG,0.623
4,GUUCCGUUGGAGUAAUGGUAACGCGUCUCCCUCCUAAGGAGCAGACUGCCGGUUCGCGUCGCGUACGGAACG,≤ 0.5
5,GUUCCGUUGGAGUAAUGGUAACGCGUCUCCCUCCUAAGGAGGUGAUUGCGGGUUCGAGUCCUGUACGGAACG,0.582
6,GUUCCGUUGGAGUAAUGGUAACGCGUCUCCCUCCUAAGGAGGAGACUGCGGGGUCGAGUCCCGUACGGAACG,≤ 0.5
7,GUUCCGUUGGAGUAAUGGUAACGCGUCUCCCUCCUAAGGAGGAGACUGCGGGUUCGAGUCCCGAACAGAACG,≤ 0.5
8,GUUCCGUUGGAGUAAUGGUAACGCGUCUCCCUCCUAAGGAGUAGACUGCGGGUUCGAGUCCCGUACGGAACG,0.724
9,GUUCCGUUGGAGUAAUGGUAACGCGUCUCCCUCCUAAGGAGUACACUGCGGGUACGAGUCCUGUGCGGAACG,≤ 0.5
10,GUUCCGUUGGAGUAAUGGUAACGCGUCUCCCUCCUAAGGAGAGGACUGCGGGUUCGAGUCCCGUACGGAACG,0.621
11,GUUCCGUUGGAGUAAUGGUAACGCGUCUCCCUCCUAAGGAGAGGACUGCGGGUUCGAGUCUCGUACGGAACG,≤ 0.5
12,GUUCCGUUGGAGUAAUGGUAACGCGUCUCCCUCCUAAGGAGAGGACUGCCGGUUCGAGUCCCGUACGGAACG,≤ 0.5
13,GUUCCGUUGGAGUAAUGGUAACGCGUCUCCCUCCUAAGGAGAGGACCGCGGGUUCGAGUCCCGUCCGGAACG,≤ 0.5
14,GUUCCGUUGGAGUAAUGGUAACGCGUCUCCCUCCUAAGGAGAGGACUGCGGGUUCGAGUCCCGAACGGAACG,0.601
15,GUUCCGUUGGAGUAAUGGUAACGCGUCUCCCUCCUAAGGAGAUGCCUGCGGGCUCGAGUCCCGUACGGAACG,≤ 0.5
16,GUUCCGUUGGAGUAAUGGUAACGCGUCUCCCUCCUAAGGAGAUGAUGGCGGGUUCGAGUCCCGUACGGAACG,0.565
17,GUUCCGUUGGAGUAAUGGUAACGCGUCUCCCUCCUAAGGAGAUGAUGGCGGGUUCGAGUCCCGUACGGAUCG,≤ 0.5
18,GUUCCGUUGGAGUAAUGGUAACGCGUCUCCCUCCUAAGGAGAUGAUGGCGGGUUCGAAUCCCGUACGGAACG,≤ 0.5
19,GUUCCGUUGGAGUAAUGGUAACGCGUCUCCCUCCUAAGGAGAUGACUCCGGGUUCGAGUGCCGUACGGAACG,≤ 0.5
